Results: ChEMBL document CHEMBL1156779, “Biotin derivatives carrying two chelating DOTA units. Synthesis, in vitro evaluation of biotinidases resistance, avidin binding, and radiolabeling tests” (J Med Chem, 2010)

Columns and labels:
[1] = Displacement of HABA from avidin at 31 uM
How it was run: (§1)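 HABA competition in cuvettes. HABA/avidin complex formed at final avidin 7.6 μM and […], then competitors added at various concentrations. Absorbance read at 500 nm. Triplicate runs. % inhibition computed from absorbance with competitor against absorbance without competitor, each corrected for the blank without HABA/Av complex.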

[2] = Displacement of HABA from avidin; how it was run: as §1
[3] = Binding affinity to avidin by thermal stability study
How it was run: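 Far-UV CD of avidin/ligand complexes. Thermal unfolding followed by the fall in dichroic signal at 225 nm over 25-95 °C. Settings: bandwidth 1 nm, response 0.5 s, data pitch 1 °C, slope 10 °C/min. Full spectrum (195-260 nm) recorded every 5 °C increment, each spectrum an average of three. Inflection point of the melting curve taken as the read-out.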

Serum = experiment: Stability in normal mouse serum after 2 hrs; type: ADME, cell-free
How it was run: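 Freshly collected normal mouse serum (50 μL) used as biotinidase source, mixed with sample and brought to 500 μL in 100 mM sodium acetate pH 5.5. Incubated at 37 °C for up to 2 h. Aliquots taken before and after incubation, diluted 10-fold in 0.08% TFA, then analysed by C18 RP-HPLC-ESI-MS (2-60% B over 20 min, 0.2 mL/min) for release of free biotin and recovery of parent.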

| Compound | inhibition [1] [%] | Activity [2] | Stability [3] [°C] | Stability (Serum) |
| --- | --- | --- | --- | --- |
| O=C(O)CN1CCN(CC(=O)O)CCN(CC(=O)NCCCN(CCCNC(=O)CN2CCN(CC(=O)O)CCN(CC(=O)O)CCN(CC(=O)O)CC2)CC(=O)NCCCCCCNCCCCC[C@@H]2SC[C@@H]3NC(=O)N[C@@H]32)CCN(CC(=O)O)CC1 | 66 | Dose-dependent effect | 90 | – |
| O=C(O)CN1CCN(CC(=O)O)CCN(CC(=O)NCCCCCCN(CCCCCCNC(=O)CN2CCN(CC(=O)O)CCN(CC(=O)O)CCN(CC(=O)O)CC2)CC(=O)NCCCCCCNCCCCC[C@@H]2SC[C@@H]3NC(=O)N[C@@H]32)CCN(CC(=O)O)CC1 | 64 | Dose-dependent effect | – | – |
| O=C(O)CN1CCN(CC(=O)O)CCN(CC(=O)NCCCN(CCCNC(=O)CN2CCN(CC(=O)O)CCN(CC(=O)O)CCN(CC(=O)O)CC2)CC(=O)NCCCCC(NC(=O)CCCC[C@@H]2SC[C@@H]3NC(=O)N[C@@H]32)C(=O)O)CCN(CC(=O)O)CC1 (stereo partly drawn) | 95 | Dose-dependent effect | > 95 | – |
| O=C(O)CN1CCN(CC(=O)O)CCN(CC(=O)NCCCN(CCCNC(=O)CN2CCN(CC(=O)O)CCN(CC(=O)O)CCN(CC(=O)O)CC2)CC(=O)Nc2ccc(C(=O)NCCCCC(NC(=O)CCCC[C@@H]3SC[C@@H]4NC(=O)N[C@@H]43)C(=O)O)cc2)CCN(CC(=O)O)CC1 (stereo partly drawn) | 97 | Dose-dependent effect | > 95 | Stable |
| O=C(O)CCCC[C@@H]1SC[C@@H]2NC(=O)N[C@@H]21 | 100 | – | – | – |
